In ChEMBL document CHEMBL2016444, “Discovery of novel 2-piperidinol-3-(arylsulfonyl)quinoxalines as phosphoinositide 3-kinase α (PI3Kα) inhibitors” (Bioorg Med Chem, 2012) one finds IC50, inhibition and Ratio IC50 data, which are given here for 21 compounds.

The test system of one test is HCT-116. In words: Cytotoxicity against human HCT116 cells after 72 hrs by MTT assay. It is filed as functional, cell-based. The following applies: HCT-116, 72 h. A digest of the protocol:
(§1)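 Cells grown in RPMI-1640 with heat-inactivated 10% FBS, penicillin 100 units/mL, streptomycin, 37 °C, 20% O₂, 5% CO₂. Compounds from 10.0 mg/mL DMSO stocks, diluted. Cells plated 24 h, then exposed to a range of concentrations for 72 h; viable cells read by MTT kit per manufacturer's instructions.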

Another test concerns KB. In words: Cytotoxicity against human KB cells after 72 hrs by MTT assay. It is filed as functional, cell-based. Summed up: as §1
For orientation: Tetrazolium dyes change colour on reduction, which living cells bring about.

Another test has as its system PC-3. In words: Cytotoxicity against human PC3 cells after 72 hrs by MTT assay. It is filed as functional, cell-based. The following applies: PC-3, 72 h. Summed up: as §1
For a further test, the system named is A549. In words: Cytotoxicity against human A549 cells after 72 hrs by MTT assay. It is filed as functional, cell-based. The following applies: A549, 72 h. Summed up: as §1
The next test deals with HL-60. Kind of test: Cytotoxicity against human HL60 cells after 72 hrs by MTT assay. It is filed as functional, cell-based. The following applies: HL-60, 72 h. Summed up:
as §1

Test [1] addresses T1, Phosphatidylinositol 4,5-bisphosphate 3-kinase catalytic subunit alpha isoform (Homo sapiens, UniProt P42336). In words: Inhibition of PI3Kalpha-mediated AKT Ser473 phosphorylation in human PC3 cells at 10 uM after 3 hrs by Western blot analysis. It is filed as cell-based. The following applies: PC-3. Summed up:
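PC3 cells exposed to compound for 3 h. Lysates run on SDS–PAGE and probed for pAkt Ser473 by Western blot, with actin as internal control.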
A general note: A western blot detects proteins with antibodies after separation by electrophoresis.

Test [2] addresses T1, Phosphatidylinositol 4,5-bisphosphate 3-kinase catalytic subunit alpha isoform. Kind of test: Inhibition of PI3Kalpha using diC8-PI(4,5)P2 as substrate after 3 hrs by competitive fluorescence polarization assay. Summed up:
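Competitive fluorescence polarization. Buffer includes MgCl₂ and 10 mM DTT, with diC₈-PI(4,5)P₂ as substrate. Incubated 3 h at room temperature, then quenched with chelators. Phosphoinositide binding protein and a fluorophore-labeled phosphoinositide tracer were added, and samples equilibrated 1 h in the dark before reading.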
In general terms: Polarisation of emitted light reports the rotation of a fluorescent probe.

Test [3] shares this target. In words: Ratio of IC50 for WR1 to compound IC50 for PI3Kalpha using diC8-PI(4,5)P2 as substrate after 3 hrs by competitive fluorescence polarization assay.

Calls of active or inactive are those of the source. No cut-off for these calls is given here. Bounds are passed on as bounds.

T1 sequence (P42336 whole entry, canonical isoform): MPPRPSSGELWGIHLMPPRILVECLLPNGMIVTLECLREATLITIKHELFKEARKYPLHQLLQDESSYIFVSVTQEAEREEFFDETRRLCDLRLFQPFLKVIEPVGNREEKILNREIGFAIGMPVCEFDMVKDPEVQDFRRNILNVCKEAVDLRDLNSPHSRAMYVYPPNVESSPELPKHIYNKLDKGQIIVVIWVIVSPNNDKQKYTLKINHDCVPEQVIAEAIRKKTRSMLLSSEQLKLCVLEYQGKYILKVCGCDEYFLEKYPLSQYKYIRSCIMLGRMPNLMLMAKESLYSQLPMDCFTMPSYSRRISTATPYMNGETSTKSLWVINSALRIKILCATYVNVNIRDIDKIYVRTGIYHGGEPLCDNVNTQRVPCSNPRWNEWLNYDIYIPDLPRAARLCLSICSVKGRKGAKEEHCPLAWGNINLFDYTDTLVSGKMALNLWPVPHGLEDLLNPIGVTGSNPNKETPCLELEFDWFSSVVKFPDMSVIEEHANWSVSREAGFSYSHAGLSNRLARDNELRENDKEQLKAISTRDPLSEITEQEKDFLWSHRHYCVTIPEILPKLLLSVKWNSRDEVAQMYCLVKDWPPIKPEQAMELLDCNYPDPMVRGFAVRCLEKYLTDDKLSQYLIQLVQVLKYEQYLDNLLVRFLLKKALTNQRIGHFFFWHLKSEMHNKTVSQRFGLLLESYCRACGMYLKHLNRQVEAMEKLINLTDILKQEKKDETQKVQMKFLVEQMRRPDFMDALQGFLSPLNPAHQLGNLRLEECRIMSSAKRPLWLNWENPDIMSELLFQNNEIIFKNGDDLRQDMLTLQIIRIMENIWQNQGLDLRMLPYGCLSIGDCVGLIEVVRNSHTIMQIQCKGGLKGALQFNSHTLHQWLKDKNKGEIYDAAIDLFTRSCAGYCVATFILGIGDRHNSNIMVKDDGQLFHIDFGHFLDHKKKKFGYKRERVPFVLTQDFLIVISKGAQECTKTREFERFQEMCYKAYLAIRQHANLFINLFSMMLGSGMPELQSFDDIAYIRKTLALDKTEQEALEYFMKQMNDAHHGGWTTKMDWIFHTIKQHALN

As for `O=S(=O)(c1ccc(Br)cc1)c1nc2ccccc2nc1N1CCc2ccccc2C1`, the IC50 (in general, the midpoint of a concentration-inhibition curve) in the test on HCT-116 is over 50 µM; with KB it was over 50 µM; with PC-3, over 50 µM; in the test on A549 it was over 50 µM; in the test on HL-60, 2.61 µM.
For `Cc1ccc(S(=O)(=O)c2nc3ccccc3nc2N2CCc3ccccc3C2)cc1`, the IC50 in the test with HCT-116 was 39 µM; with KB, 32.1 µM; in the test with PC-3, 22.4 µM; in the test on A549, over 50 µM; with HL-60, 3.61 µM.
For `O=S(=O)(c1ccccc1)c1nc2ccccc2nc1N1CCCC(O)C1` (stereo unspecified), in that order: 1.39 µM, 3.59 µM, 2.1 µM, 0.31 µM and 3.02 µM.
In the same order, the values of `O=S(=O)(c1ccc(Br)cc1)c1nc2ccccc2nc1N1CCCC1` are 37.7 µM, over 50 µM, over 50 µM, over 50 µM and 6.07 µM.
With `O=S(=O)(c1ccc(Br)cc1)c1nc2ccccc2nc1N1CCC(O)CC1`, the inhibition entry in test [1] was “Active”. In addition, the IC50 came to 1.65 µM with HCT-116; 2.32 µM in the test with KB; 2.02 µM in the test with PC-3; 0.95 µM in the test with A549; 0.34 µM with HL-60; 0.025 µM in test [2].
As for `O=S(=O)(c1ccccc1)c1nc2ccccc2nc1N1CCC(O)CC1`, the IC50 in the test on HCT-116 was 1.87 µM; in the test on KB it was 5.36 µM; in the test on PC-3, 4.98 µM; with A549, 2.06 µM; in the test on HL-60, 2.9 µM; in test [2] it was 0.079 µM. For the same compound, in test [3], the Ratio IC50 was determined as 6.
As for `O=S(=O)(c1ccc(F)cc1)c1nc2ccccc2nc1N1CCCC1`, the IC50 in the test with HCT-116 worked out at 20.6 µM; in the test with KB it was 30.1 µM; in the test on PC-3, 12.4 µM; in the test with A549, 31.1 µM; with HL-60, 12.8 µM.
`O=S(=O)(c1ccc(F)cc1)c1nc2ccccc2nc1N1CCc2ccccc2C1`: the IC50 with HCT-116 turned out to be 16.6 µM; with KB, 35.4 µM; in the test on PC-3, 9.23 µM; in the test with A549, 22.9 µM; in the test with HL-60, 4.08 µM.
In the same order, the values of `Cc1ccc(S(=O)(=O)c2nc3ccccc3nc2N2CCCC(O)C2)cc1` (stereo unspecified) are 3.27 µM, 6.08 µM, 5.33 µM, 1.35 µM and 6.08 µM.
Consider `O=S(=O)(c1ccccc1)c1nc2ccccc2nc1N1CCCC1`, for which the IC50 in the test on HCT-116 was found to be 24.2 µM; in the test with KB it was 35.8 µM; in the test with PC-3, 20.8 µM; in the test on A549 it was 34.8 µM; in the test on HL-60 it was 3.46 µM; in test [2], 21.8 µM.
`O=S(=O)(c1ccccc1)c1nc2ccccc2nc1N1CCOCC1`: the IC50 in the test on HCT-116 is 5.35 µM; in the test with PC-3, 18.9 µM; with A549 it was 12.6 µM; in the test with HL-60, 4.47 µM; in test [2], 0.44 µM.
As to `O=S(=O)(c1ccc(Br)cc1)c1nc2ccccc2nc1N1CCCC(O)C1` (stereo unspecified), the IC50 in the test on HCT-116 was found to be 2.11 µM; in the test with KB it was 3.72 µM; with PC-3, 3.69 µM; in the test on A549, 2.1 µM; in the test on HL-60, 3.43 µM.
In the same order, the values of `COc1ccc(S(=O)(=O)c2nc3ccccc3nc2N2CCCC2)cc1` are over 50 µM, over 50 µM, over 50 µM, over 50 µM and 16 µM.
For `COc1ccc(S(=O)(=O)c2nc3ccccc3nc2N2CCC(O)CC2)cc1`, the IC50 stood at 4.69 µM with HCT-116; 8.06 µM in the test on KB; 9.73 µM with PC-3; 5.11 µM with A549; 3.23 µM in the test with HL-60.
With `O=S(=O)(c1ccccc1)c1nc2ccccc2nc1N1CCc2ccccc2C1`, the IC50 was 18.7 µM in the test with HCT-116; 26.3 µM with KB; 5.01 µM with PC-3; 19.8 µM with A549; 0.88 µM with HL-60; over 50 µM in test [2].
As for `Cc1ccc(S(=O)(=O)c2nc3ccccc3nc2N2CCCC2)cc1`, the IC50 is over 50 µM in the test on HCT-116; over 50 µM in the test on KB; over 50 µM with PC-3; over 50 µM with A549; 9.72 µM in the test with HL-60.
Turning to `Cc1ccc(S(=O)(=O)c2nc3ccccc3nc2N2CCC(O)CC2)cc1`, the IC50 amounted to 5.44 µM in the test with HCT-116; 6.14 µM with KB; 9.52 µM with PC-3; 4.02 µM with A549; 4.05 µM with HL-60.
In the same order, the values of `O=S(=O)(c1ccc(F)cc1)c1nc2ccccc2nc1N1CCC(O)CC1` are 1.34 µM, 9.58 µM, 2.01 µM, 20.2 µM and 1.45 µM.
With `O=S(=O)(c1ccc(F)cc1)c1nc2ccccc2nc1N1CCCC(O)C1` (stereo unspecified), the IC50 was 5.5 µM with HCT-116; 18.3 µM with KB; 2.13 µM in the test with PC-3; 8.17 µM in the test on A549; 2.62 µM with HL-60.
In the same order, the values of `COc1ccc(S(=O)(=O)c2nc3ccccc3nc2N2CCc3ccccc3C2)cc1` are 22.1 µM, over 50 µM, over 50 µM, over 50 µM and 3.69 µM.
In the same order, the values of `COc1ccc(S(=O)(=O)c2nc3ccccc3nc2N2CCCC(O)C2)cc1` (stereo unspecified) are 3.52 µM, 2.12 µM, 3.41 µM, 2.18 µM and 3.05 µM.
